The text below walks through data of the array DNA melting data of Ke et al. (doi:10.1101/2024.01.08.574731).

A short description of data set [1]: folding enthalpy; higher = less favourable; fluorescence melt of hairpins on a sequencing array, two-state fit. The conditions noted are these: sodium 0.088 M. The method, boiled down:
(§1)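 Folding enthalpy and melting temperature were estimated with bootstrapped two-state fits and combined across four replicates by inverse-variance weighting, with fitted temperatures raised by 9.35 °C to match UV melts. The data were Cy3 fluorescence of library hairpins, with annealed Cy3 and quencher oligos, on a sequenced MiSeq flow cell in 50 mM Na-HEPES pH 8.0, 25 mM NaCl, imaged in 2.5 °C steps up to 60 °C and normalised to pre-quench Cy3 and control constructs.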

The nature of data set [2]: melting temperature; fluorescence melt of hairpins on a sequencing array, two-state fit, raised by 9.35 °C to match UV melts. The conditions noted are these: sodium 0.088 M. In a few lines:
as §1

Turning to GGTTTCGAAAGAAAGACC ((((((....)))..))), the folding enthalpy in data set [1] is -14.4 kcal/mol. Further, the Tm in data set [2] was found to be 30.1 °C.

In the case of GGTTTCGAAAGAACAACC ((((((....)))..))), in data set [1], the folding enthalpy was -13 kcal/mol. Moreover, the Tm in data set [2] stood at 30.4 °C.

As for GGTTTCGCGAAAGCGACC (((..(((....)))))), the folding enthalpy in data set [1] was -8.08 kcal/mol. For the same sequence, in data set [2], the Tm stood at 32.1 °C.

On to GGTTTCGGAAACGAGATC (.(.(((....))).).), for which the folding enthalpy in data set [1] was -11.6 kcal/mol. In addition, the Tm in data set [2] was found to be 27.7 °C.

Consider GGTTTCGGAAACGGAATC (.((.((....)).)).), for which the folding enthalpy in data set [1] was -20.8 kcal/mol. In addition, in data set [2], the Tm stood at 33.4 °C.

For the sequence GGTTTCTCGAAAGAGACC (((..(((....)))))), the folding enthalpy in data set [1] was -18.8 kcal/mol. Moreover, the Tm in data set [2] worked out at 32.6 °C.

In the case of GGTTTGGGAAACTAAACC (((((.(....).))))), in data set [1], the folding enthalpy was -33 kcal/mol. Moreover, the Tm in data set [2] stood at 44.7 °C.

Regarding GGTTTGTCGAAAGACACC (((..(((....)))))), in data set [1], the folding enthalpy was -10.9 kcal/mol. The Tm in data set [2] stood at 31.2 °C.

Turning to GGTTTTCCGAAAGGAACC (((..(((....)))))), the folding enthalpy in data set [1] is -12.1 kcal/mol. The Tm in data set [2] turned out to be 31.1 °C.

As to GGTTTTGGAAACGAAATC (.(((.(....).))).), the folding enthalpy in data set [1] was -12.1 kcal/mol. The Tm in data set [2] amounted to 25.2 °C.

With GTAAAAGGAAACTTTTAC (((((((....))))))), in data set [1], the folding enthalpy was -37.1 kcal/mol. Moreover, in data set [2], the Tm came out at 46.4 °C.

For the sequence GTAAACCCGAAAGGGTAC (((..(((....)))))), in data set [1], the folding enthalpy was -10.1 kcal/mol. Besides, the Tm in data set [2] was found to be 32.8 °C.

As to GTAAACCGAAAGGTCTAC (((.(((....))).))), the folding enthalpy in data set [1] was -19.2 kcal/mol. Further, the Tm in data set [2] was 35.6 °C.

On to GTAAACGAAAGTTGCTAC ((((((....)))..))), for which, in data set [1], the folding enthalpy was -9.49 kcal/mol. Further, the Tm in data set [2] was 29 °C.

GTAAACGCGAAAGCGTAC (((..(((....)))))): the folding enthalpy in data set [1] was -8.26 kcal/mol. Besides, the Tm in data set [2] is 35 °C.

With GTAAAGACGAAAGTCTAC (((..(((....)))))), the folding enthalpy in data set [1] was -11.6 kcal/mol. Besides, in data set [2], the Tm is 29.8 °C.

With GTAAAGGGAAACCCTTAC ((((.((....)).)))), the folding enthalpy in data set [1] is -22.2 kcal/mol. In addition, the Tm in data set [2] was 32.8 °C.

With GTAAAGGGAAACCTTTGC (.(((((....))))).), the folding enthalpy in data set [1] is -28.4 kcal/mol. Moreover, the Tm in data set [2] was found to be 37.5 °C.

Take GTAAAGTCGAAAGACTAC (((..(((....)))))): the folding enthalpy in data set [1] was -11.7 kcal/mol. For the same sequence, in data set [2], the Tm was found to be 31.9 °C.

Turning to GTAAATCGAAAGATGTAC (((.(((....))).))), the folding enthalpy in data set [1] was -23.1 kcal/mol. Besides, the Tm in data set [2] was 34.4 °C.

In the case of GTAAATCGAAAGATTAC (((.(((....)))))), the folding enthalpy in data set [1] was -14 kcal/mol. In addition, the Tm in data set [2] was determined as 33.9 °C.

With GTAAATGAAAATTTAC ((((((....)))))), in data set [1], the folding enthalpy was -26.1 kcal/mol. The Tm in data set [2] amounted to 37.2 °C.

Consider GTAAATGCGAAAGCATAC (((..(((....)))))), for which, in data set [1], the folding enthalpy is -10.9 kcal/mol. The Tm in data set [2] is 29.3 °C.

As to GTAACCGAAAGGTGTAC ((((((....))).))), in data set [1], the folding enthalpy was -19.5 kcal/mol. In data set [2], the Tm was found to be 41.3 °C.

GTAACCGAAAGGTTATAC ((((((....)))..))): the folding enthalpy in data set [1] was -13.4 kcal/mol. The Tm in data set [2] came out at 43.7 °C.

Consider GTAACCGAAAGGTTTAC ((((((....))).))), for which, in data set [1], the folding enthalpy is -14.2 kcal/mol. For the same sequence, the Tm in data set [2] was found to be 43 °C.

On to GTAACGAAAGTTAC (((((....))))), for which, in data set [1], the folding enthalpy was -26.1 kcal/mol. Further, the Tm in data set [2] was 55 °C.

With GTAACGCCGAAAGGCTAC (((..(((....)))))), in data set [1], the folding enthalpy is -6.97 kcal/mol. In addition, the Tm in data set [2] came out at 27.1 °C.

Take GTAACGGGAAACTGTTGC (.(((.(....).))).): in data set [1], the folding enthalpy was -22.8 kcal/mol. Also, the Tm in data set [2] is 32.9 °C.

For GTAACTGGAAACGGTTAC (((((.(....).))))), the folding enthalpy in data set [1] is -32.6 kcal/mol. Besides, in data set [2], the Tm came out at 44.1 °C.

As for GTAAGAGAAATCTTAC ((((((....)))))), the folding enthalpy in data set [1] is -22 kcal/mol. Besides, the Tm in data set [2] is 38.6 °C.

Turning to GTAAGCCGAAAGGCTAC (((.(((....)))))), the folding enthalpy in data set [1] was -11.5 kcal/mol. In data set [2], the Tm was found to be 47.3 °C.

For GTAAGCGAAAGCTGATAC ((((((....)))..))), the folding enthalpy in data set [1] was -12.2 kcal/mol. Moreover, in data set [2], the Tm is 29.8 °C.

As to GTAAGCGGAAACGCTCAC ((.((((....)))).)), in data set [1], the folding enthalpy is -13.4 kcal/mol. Besides, the Tm in data set [2] stood at 37.7 °C.

Turning to GTAAGCTCGAAAGAGTAC (((..(((....)))))), the folding enthalpy in data set [1] was -12.2 kcal/mol. Further, in data set [2], the Tm came to 27 °C.

In the case of GTAAGGTCGAAAGACTAC (((..(((....)))))), the folding enthalpy in data set [1] is -13.1 kcal/mol. Also, the Tm in data set [2] came to 29.1 °C.

Regarding GTAAGTCGAAAGACTAC (((.(((....)))))), the folding enthalpy in data set [1] was -16.9 kcal/mol. Besides, the Tm in data set [2] amounted to 39.5 °C.
